Tests used:
Cathepsin B = Cathepsin B (Homo sapiens, UniProt P07858); assay: Activity against serine protease human liver Cathepsin B (cat-B )
Procedure, shortened: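 Human liver cathepsin B, 5 nM, with the stock enzyme activated in 20 mM TCEP before use. Inhibitor at 300–0.06 μM, preincubated 1 h at 30 °C. Then 30 μM Z-FR-pNA added, hydrolysis to ~30% conversion, pNA absorbance read.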

Chymotrypsinogen A = Chymotrypsinogen A (Bos taurus, UniProt P00766); assay: Activity against serine protease bovine pancreatic Alpha-Chymotrypsinogen (BPC)
Procedure, shortened: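 Colorimetric assay with bovine pancreatic α-chymotrypsin ([…], as printed) and 100 μM Succ-AAPF-pNA. Inhibitor at 300–0.06 μM, preincubated with enzyme 1 h at 30 °C. Substrate then added and hydrolysis run to ~30% conversion, read as pNA absorbance.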

Neutrophil elastase = target: T1, Neutrophil elastase (Homo sapiens, UniProt P08246); assay: Binding affinity for human leukocyte elastase(HLE) serine protease
T1 sequence (P08246 whole entry): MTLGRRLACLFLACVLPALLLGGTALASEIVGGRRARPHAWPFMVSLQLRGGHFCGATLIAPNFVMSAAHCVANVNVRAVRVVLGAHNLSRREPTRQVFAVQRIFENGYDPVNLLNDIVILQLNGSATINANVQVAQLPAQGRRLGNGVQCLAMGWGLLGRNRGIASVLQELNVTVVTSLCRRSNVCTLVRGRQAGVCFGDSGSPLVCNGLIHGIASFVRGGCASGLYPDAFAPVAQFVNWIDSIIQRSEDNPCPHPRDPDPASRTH
Procedure, shortened: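 Human leukocyte elastase at 8 nM with 133 μM Succ-AAV-pNA. Inhibitor at 300–0.06 μM, preincubated with enzyme 1 h at 30 °C. Substrate hydrolysis run to ~30% conversion and read by absorbance.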

Row | IC50 (Cathepsin B) | IC50 (Chymotrypsinogen A) | IC50 (Neutrophil elastase) | SMILES
1 | > 300 µM | > 75 µM | > 300 µM | CN(C)C(=O)C[C@H](NC(=O)[C@@H](NC(=O)CC(C)(C)C)C(C)(C)C)C(=O)N[C@H]1CN(OCc2ccccc2)C1=O
2 | > 300 µM | > 300 µM | 183 µM | CC(NC(=O)[C@H](CC(=O)N(C)C)NC(=O)[C@@H](NC(=O)CC(C)(C)C)C(C)(C)C)C(=O)c1nc2ccccc2o1 (stereo partly specified)
3 | 59 µM | > 300 µM | > 300 µM | CC(NC(=O)[C@H](CC(=O)N(C)C)NC(=O)[C@@H](NC(=O)CC(C)(C)C)C(C)(C)C)C(=O)c1nc2ncccc2o1 (stereo partly specified)
4 | > 300 µM | > 300 µM | > 300 µM | Cc1cccc2oc(C(=O)C(C)NC(=O)[C@H](CC(=O)N(C)C)NC(=O)[C@@H](NC(=O)CC(C)(C)C)C(C)(C)C)nc12 (stereo partly specified)
5 | 19 µM | > 300 µM | > 300 µM | CC(NC(=O)[C@H](CC(=O)N(C)C)NC(=O)[C@@H](NC(=O)CC(C)(C)C)C(C)(C)C)C(=O)c1nc2ccccc2s1 (stereo partly specified)
6 | > 300 µM | > 300 µM | > 300 µM | Cc1ccc2oc(C(=O)C(C)NC(=O)[C@H](CC(=O)N(C)C)NC(=O)[C@@H](NC(=O)CC(C)(C)C)C(C)(C)C)nc2c1 (stereo partly specified)
7 | > 300 µM | > 300 µM | > 300 µM | Cc1cccc2nc(C(=O)C(C)NC(=O)[C@H](CC(=O)N(C)C)NC(=O)[C@@H](NC(=O)CC(C)(C)C)C(C)(C)C)oc12 (stereo partly specified)
8 | > 300 µM | 14 µM | > 300 µM | CC(NC(=O)[C@H](CC(=O)N(C)C)NC(=O)[C@@H](NC(=O)CC(C)(C)C)C(C)(C)C)C(=O)C(F)(F)C(F)(F)F (stereo partly specified)
9 | > 300 µM | > 300 µM | > 300 µM | C[C@H](NC(=O)[C@H](CC(=O)N(C)C)NC(=O)[C@@H](NC(=O)CC(C)(C)C)C(C)(C)C)C(=O)C(F)(F)F
10 | > 300 µM | > 300 µM | > 300 µM | C[C@H](NC(=O)[C@H](CC(=O)N(C)C)NC(=O)[C@@H](NC(=O)CC(C)(C)C)C(C)(C)C)C(=O)C(F)(F)C(=O)NCc1ccccc1
11 | > 300 µM | > 300 µM | > 300 µM | CC(NC(=O)[C@H](CC(=O)N(C)C)NC(=O)[C@@H](NC(=O)CC(C)(C)C)C(C)(C)C)C(=O)C(=O)NCc1ccccc1 (stereo partly specified)
12 | 225 µM | > 300 µM | > 300 µM | Cc1ccc2nc(C(=O)C(C)NC(=O)[C@H](CC(=O)N(C)C)NC(=O)[C@@H](NC(=O)CC(C)(C)C)C(C)(C)C)oc2c1 (stereo partly specified)
